These results are taken from ChEMBL document CHEMBL1145797, “Synthesis and antitumor activity of novel O-carbamoylmethyloxime derivatives of radicicol” (J Med Chem, 2003).

Structures are written as SMILES.

For experiment [1], the system named is NRK. The experiment can be described thus: Concentration to inhibit growth of normal rat kidney epithelial cells (NRK cells) after 72 hr exposure. Type of experiment: functional, cell-based. In outline:
(§1)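 Cells precultured 24 h in DMEM with 10% fetal calf serum, then exposed to drug for 72 h. Viability read by MTT assay. IC50 taken as concentration giving 50% growth inhibition relative to control cultures.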

Experiment [2] can be described thus: Concentration to inhibit growth of normal rat K-ras-transformed cells (KNRK 5.2 cells) after 72 hr exposure. Type of experiment: functional. The gist of the method: as §1
Experiment [3] deals with Proto-oncogene tyrosine-protein kinase Src (Rattus norvegicus, UniProt Q9WUD9). Description: Inhibition of v-Src tyrosine kinase autophosphorylation in SR3Y1 cells after 15 hr exposure. Type of experiment: cell-based. In outline: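 SR-3Y1 cells exposed to drug 15 h, lysed on ice 20 min in Tris pH 7.5 RIPA-type buffer with protease inhibitors and 1 mM vanadate. Equal-protein lysates run on SDS-PAGE, blotted with anti-phosphotyrosine antibody, HRP secondary, ECL detection. IC50 = concentration halving tyrosine phosphorylation.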

Experiment [4] is described as follows: Inhibition of K-ras-induced MAPK phosphorylation in KNRK5.2 cells after 40h exposure at 0.2 uM. Type of experiment: functional. The settings on record: Rattus norvegicus. In outline: (§2)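 KNRK5.2 cells exposed to 0.2 µM drug for 40 h, then lysed. Equal-protein lysates Western blotted in duplicate for Raf-1 (rabbit polyclonal), phospho-MAPK (phosphospecific antibody) and total Erk2 (monoclonal). Read-out is % inhibition of phospho-Erk2 formation or % Raf-1 depletion.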

Experiment [5] is described as follows: Percent depletion of Raf-1 protein expression after 40h exposure at 0.2 uM in KNRK5.2 cells. Type of experiment: functional, cell-based. The settings on record: Rattus norvegicus. In outline: as §2
Experiment [6] relates to 3Y1 cell line. The experiment can be described thus: Concentration to inhibit growth of normal rat fibroblast cells (3Y1-B cells) after 72 h exposure. Type of experiment: functional, cell-based. The settings on record: 3Y1, 72 h. In outline: as §1
The test system of experiment [7] is Mus musculus. The experiment can be described thus: In vivo antitumor activity against BALB mice transplanted with human tumor (MX-1) using Xenograft Model at a dose of 100 mg/kg by administering intravenously for 5 days and mortality is calculated. Type of experiment: functional. The settings on record: route intravenous. The gist of the method: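 Adult BALB/c nu/nu mice (n = 5) inoculated sc in the flank with human tumor cells: MX-1 on day -14, A431 on day -18. Drug dissolved in cremophor EL/N,N-dimethylacetamide/physiological saline (7.5:5:87.5) and given iv once daily on days 0-4. Animals monitored for lethal toxicity and body weight loss.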

Experiment [8] deals with Mus musculus. Description: In vivo antitumor activity against BALB mice transplanted with human tumor (MX-1) using Xenograft Model at a dose of 100 mg/kg by administering intravenously for 5 days and T/C value is calculated on 14th day. Particulars: route intravenous. Type of experiment: functional.
Experiment [9] in a line: Concentration to inhibit growth of v-src-transformed cells (SR-3Y1 cells) after 72 h exposure. Type of experiment: functional. Particulars: Rattus norvegicus, SR3Y1, 72 h. The gist of the method:
as §1

As for `C[C@@H]1C[C@H]2O[C@@H]2\C=C/C=C/C(=N\O)Cc2c(Cl)c(O)cc(O)c2C(=O)O1`, the half-maximal inhibitory concentration (IC50) stood at 0.08 µM in experiment [1]; 0.039 µM in experiment [2]; 0.056 µM in [3]; 0.09 µM in experiment [6]; 0.026 µM in experiment [9]. Moreover, the inhibition at 0.2 µM in experiment [4] was 81%. The Depletion in experiment [5] was 29%. Besides, the Mortality in experiment [7] is listed as 0. For the same molecule, the T/C min in [8] was 0.49.

What is called IC50 is the concentration that gives 50% inhibition. Read a low IC50 as higher potency. The term inhibition denotes how much of the control response was suppressed.
